Results from ChEMBL document CHEMBL1142014, “Synthesis and activity of 4,5-diarylimidazoles as human CB1 receptor inverse agonists” (Bioorg Med Chem Lett, 2005).

Assays:
[1] = molecular target: T1, Cannabinoid receptor 1 (Homo sapiens, UniProt P21554); assay: biochemical; type: cell-based, CHO
[2] = Normalised area under the concentration time curve in rat; type: ADME
Procedure, shortened: (§1)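 Male Sprague–Dawley rats dosed 1.0 mg/kg iv via an implanted cannula (n = 1 or 2) and 2.0 mg/kg po by gavage (n = 3). Both doses were formulated at 1 mg/mL in TWEEN 80:EtOH:water (10:23:67). Plasma drug levels were measured by LC–MS/MS after protein precipitation, and PK parameters were derived. AUC was normalised to dose.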

[3] = Oral bioavailability in rat; type: ADME, organism-based; settings: in vivo
Procedure, shortened: as §1

[4] = Half life in rat; type: ADME; settings: in vivo
Procedure, shortened: as §1

[5] = molecular target: T1, Cannabinoid receptor 1; assay: Effective concentration against human recombinant cannabinoid receptor type 1 expressed in Chinese Hamster Ovary (CHO) cells; type: cell-based
Procedure, shortened: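 Functional assay on recombinant human CB1 receptor expressed in CHO cells, run in the presence of forskolin.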

[6] = Plasma clearance in rat; type: ADME, organism-based; settings: read-out: Clp
Procedure, shortened: as §1

[7] = Volume distribution at steady state in rat; type: ADME, organism-based; settings: in vivo, read-out: Vdss
Procedure, shortened: as §1

[8] = Brain-to-plasma ratio after 1 hr in rat; type: ADME
Procedure, shortened: (§2)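 Male Sprague-Dawley rats given 1.0 mg/kg iv by tail vein, formulated at 1 mg/mL in TWEEN 80:EtOH:water (10:23:67). Sampled at 0.25, 1, 2 and 4 h (n = 3 per time point). Plasma and brain levels measured by LC–MS/MS and expressed as the brain/plasma ratio.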

[9] = Brain-to-plasma ratio after 2 hrs in rat; type: ADME
Procedure, shortened: as §2

[10] = (§3) Brain-to-plasma ratio after 4 hrs in rat; type: ADME
Procedure, shortened: as §2

[11] = Brain-to-plasma ratio after 0.25 hrs in rat; type: ADME
Procedure, shortened: as §2

[12] = as §3; type: ADME, cell-free; settings: read-out: B/P
Procedure, shortened: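 Male Sprague-Dawley rats were given 1.0 mg/kg iv via the tail vein, formulated at 1 mg/mL in TWEEN 80:EtOH:water (10:23:67). Three rats were used at each time point (0.25, 1, 2 and 4 h). Brain and plasma concentrations were measured by LC–MS/MS, and the brain-to-plasma ratio was taken at each time.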

T1 sequence (P21554 whole entry): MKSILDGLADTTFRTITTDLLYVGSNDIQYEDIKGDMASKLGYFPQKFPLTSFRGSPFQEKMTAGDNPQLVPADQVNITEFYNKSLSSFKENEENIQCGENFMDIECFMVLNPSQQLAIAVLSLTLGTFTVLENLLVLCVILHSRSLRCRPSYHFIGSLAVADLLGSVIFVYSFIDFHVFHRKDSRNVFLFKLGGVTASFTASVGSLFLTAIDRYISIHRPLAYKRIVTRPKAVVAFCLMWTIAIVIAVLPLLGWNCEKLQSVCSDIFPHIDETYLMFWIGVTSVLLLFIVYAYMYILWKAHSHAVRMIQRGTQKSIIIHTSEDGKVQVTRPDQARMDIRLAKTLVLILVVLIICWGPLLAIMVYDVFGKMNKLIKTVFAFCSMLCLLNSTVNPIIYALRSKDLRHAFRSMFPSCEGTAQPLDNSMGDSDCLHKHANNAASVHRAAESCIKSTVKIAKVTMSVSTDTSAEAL

Row | SMILES | IC50 [1] [µM] | further results
1 | Cn1c(C(=O)NC2CCCCC2)nc(-c2ccc(Cl)cc2Cl)c1-c1ccc(Cl)cc1 | 0.004 | AUC nom [2]: 1.8 µM·kg·h/mg; bioavailability [3]: 30%; half-life [4]: 1.9 h; EC50 [5]: 0.018 µM; clearance [6]: 20 mL/min/kg; Vd [7]: 1.9 L/kg; Kp at 1 h [8]: 2.1; Kp at 2 h [9]: 1.3; Kp at 4 h [10]: 2.6; Kp at 0.25 h [11]: 0.8
2 | CCn1c(C(=O)NC2CCCCC2)nc(-c2ccc(Cl)cc2Cl)c1-c1ccc(Cl)cc1 | 0.0041 | –
3 | CCCCCCNC(=O)c1nc(-c2ccc(Cl)cc2)c(-c2ccc(Cl)cc2)n1C | 0.54 | –
4 | Cn1c(C(=O)N2CCCCC2)nc(-c2ccc(Cl)cc2)c1-c1ccc(Cl)cc1 | 1.1 | –
5 | Cn1c(C(=O)NC2CCCCCC2)nc(-c2ccc(Cl)cc2Cl)c1-c1ccc(Cl)cc1 | 0.008 | –
6 | O=C(NC1CCCCC1)c1nc(-c2ccc(Cl)cc2Cl)c(-c2ccc(Cl)cc2Cl)o1 | 0.07 | –
7 | Cc1ccc(-c2nc(C(=O)NC3CCCCC3)n(C)c2-c2ccc(C)cc2)cc1 | 0.9 | –
8 | O=C(NC1CCCCC1)c1nc(-c2ccc(Cl)cc2)c(-c2ccc(Cl)cc2Cl)o1 | 1 | –
9 | CN(C(=O)c1nc(-c2ccc(Cl)cc2Cl)c(-c2ccc(Cl)cc2)n1C)C1CCCCC1 | 0.07 | –
10 | O=C(NN1CCCCC1)c1nc(-c2ccc(Cl)cc2Cl)c(-c2ccc(Cl)cc2Cl)o1 | 0.2 | –
11 | O=C(NC1CCCCC1)c1nc(-c2ccc(Cl)cc2Cl)c(-c2ccc(Cl)cc2)o1 | 0.08 | –
12 | Cn1c(C(=O)NN2CCCCC2)nc(-c2ccccc2)c1-c1ccccc1 | 1.9 | –
13 | Cn1c(C(=O)NC2CCCC2)nc(-c2ccc(Cl)cc2Cl)c1-c1ccc(Cl)cc1 | 0.017 | –
14 | Cn1c(C(=O)NC2CCCCC2)nc(-c2ccc(Cl)cc2Cl)c1-c1ccc(Cl)cc1Cl | 0.0052 | –
15 | Cn1c(C(=O)N2CCCCC2)nc(-c2ccccc2)c1-c1ccccc1 | 19 | –
16 | Cn1c(C(=O)NC2CCCCC2)nc(-c2ccc(Cl)cc2)c1-c1ccc(Cl)cc1Cl | 0.046 | –

Now from value to molecule, other results behind:

Row | IC50 [1] [µM] | SMILES | further results
17 | 0.5 | O=C(NC1CCCCC1)c1nc(-c2ccc(Cl)cc2)c(-c2ccc(Cl)cc2)o1 | –
18 | 0.016 | Cn1c(C(=O)NN2CCCCC2)nc(-c2ccc(Cl)cc2Cl)c1-c1ccc(Cl)cc1Cl | –
19 | 0.19 | Cn1c(C(=O)NN2CCCCC2)nc(-c2ccc(Cl)cc2)c1-c1ccc(Cl)cc1Cl | –
20 | 0.47 | O=C(NN1CCCCC1)c1nc(-c2ccc(Cl)cc2)c(-c2ccc(Cl)cc2Cl)o1 | –
21 | 0.9 | Cn1c(C(=O)NC(C)(C)C)nc(-c2ccc(Cl)cc2)c1-c1ccc(Cl)cc1 | –
22 | 0.26 | O=C(NN1CCCCC1)c1nc(-c2ccc(Cl)cc2Cl)c(-c2ccc(Cl)cc2)o1 | –
23 | 6 | O=C(NN1CCCCC1)c1nc(-c2ccc(Cl)cc2)c(-c2ccc(Cl)cc2)[nH]1 | –
24 | 0.26 | Cn1c(C(=O)NN2CCCCC2)nc(-c2ccc(Cl)cc2)c1-c1ccc(Cl)cc1 | EC50 [5]: 0.1 µM
25 | 0.06 | Cn1c(C(=O)Nc2ccccc2)nc(-c2ccc(Cl)cc2Cl)c1-c1ccc(Cl)cc1 | –
26 | 0.45 | Cn1c(C(=O)NC2CCCCC2)nc(-c2ccc(Cl)cc2)c1-c1ccc(Cl)cc1 | EC50 [5]: 0.5 µM
27 | 0.0061 | Cn1c(C(=O)NN2CCCCC2)nc(-c2ccc(Cl)cc2Cl)c1-c1ccc(Cl)cc1 | AUC nom [2]: 1.3 µM·kg·h/mg; bioavailability [3]: 50%; half-life [4]: 2.4 h; EC50 [5]: 0.005 µM; Kp at 4 h [12]: 3.4; clearance [6]: 28 mL/min/kg; Vd [7]: 3.7 L/kg; Kp at 1 h [8]: 3.6; Kp at 2 h [9]: 2.9; Kp at 0.25 h [11]: 3
